BindingDB's records for doi:10.1016/j.bmc.2019.06.043 (Marquette University, 2019)
pIC50: −log10 of the molar value.

Target: T1, Proteinase-activated receptor 1 (Homo sapiens, UniProt P25116)
T1 sequence (P25116 whole entry): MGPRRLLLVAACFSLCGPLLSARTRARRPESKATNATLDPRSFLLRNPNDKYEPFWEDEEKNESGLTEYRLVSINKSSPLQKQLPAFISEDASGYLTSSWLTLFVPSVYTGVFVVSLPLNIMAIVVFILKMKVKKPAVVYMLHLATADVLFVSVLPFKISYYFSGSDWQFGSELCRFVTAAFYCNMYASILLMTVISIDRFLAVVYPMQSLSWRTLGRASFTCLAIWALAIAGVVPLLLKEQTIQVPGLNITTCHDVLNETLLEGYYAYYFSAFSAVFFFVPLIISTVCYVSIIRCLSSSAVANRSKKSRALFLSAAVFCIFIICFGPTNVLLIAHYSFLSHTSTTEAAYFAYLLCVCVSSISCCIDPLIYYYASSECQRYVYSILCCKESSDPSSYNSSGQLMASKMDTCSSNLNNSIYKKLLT
Assay: Negative allosteric modulation of PAR1 in human EAhy926 cells assessed as reduction in TFLLRN-NH2-induced intracellular calcium mobilization incubated for 15 mins followed by TFLLRN-NH2 addition by Fluo-4-AM dye based fluorescence assay
Method in brief: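 Adherent EA.hy926 endothelial cells in 96-well format, intracellular Ca2+ mobilization triggered by PAR1 agonist TFLLRN-NH2 at 5 µM; single-point % inhibition at 10 µM (n = 4 wells, SEM); 7-point concentration-response curves, 3 wells per concentration, pIC50 from 4-variable non-linear regression; average IC50 ± SEM over independent assays.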

- pIC50: 6.10
SMILES: CCCC(=O)Nc1cccc(NC(=O)c2ccccc2Br)c1
